Test results reported in ChEMBL document CHEMBL1158162, “Identifying structural features on 1,1-diphenyl-hexahydro-oxazolo[3,4-a]pyrazin-3-ones critical for Neuropeptide S antagonist activity” (2008).

What was measured:
[1] = Antagonist activity at NPS Ile107 mutant receptor expressed in RD-HGA16 cells assessed by calcium mobilization by FlexStation assay; type: functional
Method in brief: (§1)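 Cells loaded with calcium3 dye for 1 h; calcium mobilization read on FlexStation. Compounds tested separately for intrinsic activity and for inhibition of NPS. Ke from an 8-point half-log NPS concentration-response run with and without one compound concentration, at least two concentrations giving at least four-fold rightward EC50 shift; Ke = [L]/(DR-1). Mean ± SE, at least three independent experiments.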

[2] = Antagonist activity at NPS Asn107 mutant receptor expressed in RD-HGA16 cells assessed by calcium mobilization by FlexStation assay; type: functional; method in brief: as §1
RD-HGA16 = assay: Ratio of Ke for NPS Asn107 mutant receptor to Ke for NPS Ile107 mutant receptor expressed in RD-HGA16 cells; type: cell-based
[3] = Antagonist activity at NPS Ile107 mutant receptor expressed in RD-HGA16 cells; type: functional; method in brief: as §1
[4] = Antagonist activity at NPS Asn107 mutant receptor expressed in RD-HGA16 cells; type: functional; method in brief: as §1

Row | Compound | Ke [1] [nM] | Ke [2] [nM] | Ratio Ke (RD-HGA16) | Kb ([1]; RD-HGA16) [nM] | Kb ([2]; RD-HGA16) [nM] | Kb [3] [nM] | Kb [4] [nM]
1 | O=C(NCCN1CCCCC1)N1CCN2C(=O)OC(c3ccccc3)(c3ccccc3)C2C1 (stereo unspecified) | 109 | 490 | 4.5 | – | – | – | –
2 | O=C(NCCc1ccc(F)cc1)N1CCN2C(=O)OC(c3ccccc3)(c3ccccc3)C2C1 (stereo unspecified) | 321 | 326 | 1 | – | – | – | –
3 | O=C(NCCCCc1ccccc1)N1CCN2C(=O)OC(c3ccccc3)(c3ccccc3)C2C1 (stereo unspecified) | 537 | 437 | 0.8 | – | – | – | –
4 | O=C(NCCc1ccc2c(c1)OCO2)N1CCN2C(=O)OC(c3ccccc3)(c3ccccc3)C2C1 (stereo unspecified) | 567 | 690 | 1.2 | – | – | – | –
5 | O=C(NCCCc1ccccc1)N1CCN2C(=O)OC(c3ccccc3)(c3ccccc3)C2C1 (stereo unspecified) | 309 | 417 | 1.3 | – | – | – | –
6 | O=C1OC(c2ccccc2)(c2ccccc2)C2CN(C(=S)NCCN3CCOCC3)CCN12 (stereo unspecified) | 3760 | 2560 | 0.7 | – | – | – | –
7 | CCOC(=O)CNC(=O)N1CCN2C(=O)OC(c3ccccc3)(c3ccccc3)C2C1 (stereo unspecified) | 726 | 1260 | 1.7 | – | – | – | –
8 | O=C(O)CNC(=O)N1CCN2C(=O)OC(c3ccccc3)(c3ccccc3)C2C1 (stereo unspecified) | > 4000 | > 4000 | – | – | – | – | –
9 | CN1CCN2C(=O)OC(c3ccccc3)(c3ccccc3)C2C1 (stereo unspecified) | > 4000 | > 4000 | – | – | – | – | –
10 | O=C(CCc1ccc(F)cc1)N1CCN2C(=O)OC(c3ccccc3)(c3ccccc3)C2C1 (stereo unspecified) | 339 | 460 | 1.4 | – | – | – | –
11 | N[C@H](Cc1ccccc1)C(=O)N1CCN2C(=O)OC(c3ccccc3)(c3ccccc3)C2C1 (stereo partly specified) | 911 | 4640 | 5.1 | – | – | – | –
12 | O=C(COc1ccc(F)cc1)N1CCN2C(=O)OC(c3ccccc3)(c3ccccc3)C2C1 (stereo unspecified) | 244 | 267 | 1.1 | – | – | – | –
13 | CN(Cc1ccc(F)cc1)C(=O)N1CCN2C(=O)OC(c3ccccc3)(c3ccccc3)C2C1 (stereo unspecified) | 214 | 588 | 2.8 | – | – | – | –
14 | O=C(NCc1ccc(F)cc1)N1CCN2C(=O)OC(c3ccccc3)(c3ccccc3)C2C1 (stereo unspecified) | 13.7 | 52 | 3.8 | 27.9 | 16.9 | 27.9 | 16.9
15 | O=C1OC(c2ccccc2)(c2ccccc2)C2CN(CCCCc3ccc(F)cc3)CCN12 (stereo unspecified) | 1110 | 1100 | 1 | – | – | – | –
16 | O=C(NCc1ccccc1)N1CCN2C(=O)OC(c3ccccc3)(c3ccccc3)C2C1 (stereo unspecified) | 9.9 | 47 | 4.8 | – | – | 32.6 | 21.7
17 | C[C@@H](NC(=O)N1CCN2C(=O)OC(c3ccccc3)(c3ccccc3)C2C1)c1ccccc1 (stereo partly specified) | 317 | 229 | 0.7 | – | – | – | –
18 | O=C(OCc1ccccc1)N1CCN2C(=O)OC(c3ccccc3)(c3ccccc3)C2C1 (stereo unspecified) | 354 | 353 | 1 | – | – | – | –
19 | O=C1OC(c2ccccc2)(c2ccccc2)C2CN(C(=S)NCCN3CCCCC3)CCN12 (stereo unspecified) | 280 | 354 | 1.3 | – | – | – | –
